According to ChEMBL document CHEMBL1145118, “Metabolites of febrifugine and its synthetic analogue by mouse liver S9 and their antimalarial activity against Plasmodium malaria parasite” (J Med Chem, 2003):

How the values were obtained:
[1] = Selectivity ratio between cytotoxicity to antimalarial activity was determined; type: functional
[2] = test system: Plasmodium berghei; test: (§1) In vivo effective dose for antimalarial activity by intraperitoneal dose; type: functional; details: ip
Procedure, shortened: (§2)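 Mice infected with P. berghei were dosed intraperitoneally or orally, in groups of five, once daily on days 0–3. Compounds were given at various concentrations in distilled water or olive oil. Parasitemia was measured on day 4, the day after the last dose. ED50 and ED90 were derived by a previously reported protocol.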

[3] = test system: Plasmodium berghei; test: as §1; type: functional; details: ip; remark: listed apart in the source
Procedure, shortened: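 P. berghei-infected mice, five per group. Test agents were prepared at various concentrations in distilled water or olive oil and given intraperitoneally once daily on days 0–3. Parasitemia was measured on day 4, the day after the last dose, and effective doses were derived by a previously reported protocol.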

[4] = test system: Plasmodium falciparum; test: In vitro antimalarial activity against Plasmodium falciparum FCR3; type: functional, organism-based
[5] = test system: FM3A; test: Cytotoxicity against FM3A mouse mammary cells; type: functional, cell-based
[6] = test system: Plasmodium berghei; test: In vivo effective dose for antimalarial activity by peroral dose; type: functional; details: po; procedure, shortened: as §2
[7] = test system: Plasmodium berghei; test: In vivo antimalarial activity at >100mg/kg intraperitoneal dose; type: functional

Compound | Ratio [1] | ED90 [2] [mg/kg] | ED50 [3] [mg/kg] | EC50 [4] [nM] | EC50 [5] [nM] | ED50 [6] [mg/kg] | ED90 [6] [mg/kg] | Inhibition [7] [%]
CC1(C)[C@@H](n2cnc3ccccc3c2=O)C(=O)C[C@@H]2[C@@H](O)CCCN21 | 238 | 6.6 | 2.5 | – | – | – | – | –
O=C(C[C@H]1NCCC[C@@H]1O)Cn1c(=O)[nH]c2ccccc2c1=O | >13 | – | – | 6600 | > 85000 | – | – | –
O=C(C[C@H]1NC(=O)CC[C@@H]1O)Cn1cnc2ccccc2c1=O | – | – | – | > 52000 | > 52000 | – | – | –
O=c1c2cc(O)ccc2ncn1CC1(O)C[C@@H]2NCCC[C@@H]2O1 (stereo not given in full) | 10741 | 37 | 6 | 0.27 | 29000 | – | – | –
O=C(C[C@H]1NCCC[C@@H]1O)Cn1cnc2ccc(O)cc2c1=O | 123 | 5.2 | 0.6 | 2.2 | 270 | 15 | 27 | –
O=c1c2ccccc2ncn1CC1(O)C[C@@H]2NCC[C@H](O)[C@@H]2O1 (stereo not given in full) | 167 | – | – | 150 | 250 | – | – | –
O=C(C[C@H]1NCC[C@H](O)[C@@H]1O)Cn1cnc2ccccc2c1=O | 1636 | 8.3 | 2.4 | 22 | 36000 | 8 | 23 | –
O=C(C[C@@H]1NCCC[C@H]1O)Cn1cnc2ccccc2c1=O (single isomer, unassigned) [FEBRIFUGINE] | 243 | 1.5 | 0.3 | – | – | – | – | –
C[C@@H]1CC[C@H]2[C@@H](C)C(=O)O[C@@H]3O[C@@]4(C)CC[C@@H]1[C@]32OO4 [ARTEMISININ] | 1000 | 3.3 | 2 | – | – | 3 | 8 | –
CCN(CC)CCCC(C)Nc1ccnc2cc(Cl)ccc12 (stereo not given) [CHLOROQUINE] | – | 13 | 5.4 | – | – | 32 | 89 | –
O=c1c2ccccc2ncn1CC1(O)C[C@@H]2NCCC[C@@H]2O1 (stereo not given in full) [ISOFEBRIFUGINE] | 53 | – | 79 | – | – | – | – | 70
